From ChEMBL document CHEMBL1151748, “Synthesis, modeling, and RET protein kinase inhibitory activity of 3- and 4-substituted beta-carbolin-1-ones” (J Med Chem, 2008)
Calls of active or inactive are those of the source. The rule behind the calls is not given here.

Assays:
NIH3T3 [1] = test: Antiproliferative activity against mouse NIH3T3 cells after 72 hrs; settings: NIH3T3, 72 h
NIH3T3 [2] = test: Antiproliferative activity against mouse NIH3T3 cells transfected with H-RAS oncogene after 72 hrs; settings: NIH3T3, 72 h
NIH3T3 [3] = test: Antiproliferative activity against mouse NIH3T3 cells expressing RET C634R mutant associated with MEN2A syndrome after 72 hrs; settings: NIH3T3, 72 h
[4] = target: Proto-oncogene tyrosine-protein kinase receptor Ret (Homo sapiens, UniProt P07949); test: Inhibition of recombinant RET active protein by immunoblotting
Sequence of Proto-oncogene tyrosine-protein kinase receptor Ret (P07949 whole entry): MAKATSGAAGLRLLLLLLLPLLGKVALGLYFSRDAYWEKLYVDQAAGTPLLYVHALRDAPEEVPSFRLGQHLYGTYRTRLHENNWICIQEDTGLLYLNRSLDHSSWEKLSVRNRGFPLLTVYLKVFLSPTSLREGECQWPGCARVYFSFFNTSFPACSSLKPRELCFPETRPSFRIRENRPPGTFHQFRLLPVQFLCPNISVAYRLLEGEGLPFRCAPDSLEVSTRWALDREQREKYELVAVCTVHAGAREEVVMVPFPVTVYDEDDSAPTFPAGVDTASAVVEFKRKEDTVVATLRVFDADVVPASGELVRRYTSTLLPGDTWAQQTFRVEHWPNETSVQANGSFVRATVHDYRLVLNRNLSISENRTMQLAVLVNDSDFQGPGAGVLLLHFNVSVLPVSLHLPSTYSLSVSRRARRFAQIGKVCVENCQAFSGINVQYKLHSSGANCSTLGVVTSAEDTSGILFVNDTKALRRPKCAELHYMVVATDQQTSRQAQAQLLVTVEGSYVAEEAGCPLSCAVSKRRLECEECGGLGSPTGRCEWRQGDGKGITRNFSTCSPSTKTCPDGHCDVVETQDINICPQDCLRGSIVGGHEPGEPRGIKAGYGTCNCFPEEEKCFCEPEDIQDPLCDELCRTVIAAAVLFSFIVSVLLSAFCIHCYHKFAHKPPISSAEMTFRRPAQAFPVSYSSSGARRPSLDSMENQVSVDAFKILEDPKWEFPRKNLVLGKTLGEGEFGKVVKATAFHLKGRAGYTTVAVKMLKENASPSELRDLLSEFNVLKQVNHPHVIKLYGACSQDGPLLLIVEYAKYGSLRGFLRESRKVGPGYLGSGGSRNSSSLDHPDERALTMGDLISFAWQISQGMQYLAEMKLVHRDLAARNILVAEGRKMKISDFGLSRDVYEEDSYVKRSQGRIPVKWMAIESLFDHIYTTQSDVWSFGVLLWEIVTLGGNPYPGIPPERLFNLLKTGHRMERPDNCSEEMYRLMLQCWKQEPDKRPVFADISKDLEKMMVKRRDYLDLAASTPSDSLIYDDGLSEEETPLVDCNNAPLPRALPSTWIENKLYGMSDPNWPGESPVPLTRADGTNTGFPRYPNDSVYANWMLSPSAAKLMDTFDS

NIH3T3 [5] = test: Inhibition of RET oncoprotein expression in mouse NIH3T3 cells transfected with RET C634R mutant associated with MEN2A syndrome at 2.5 to 10 uM after 24 hrs by Western blot; assay type: functional, cell-based
In short: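 NIH3T3MEN2A cells were exposed to compound or to DMSO vehicle for 24 h. Whole-cell lysates were Western blotted with anti-Ret (H300) and anti-phospho-Ret (Y1062) antibodies. Actin served as the loading control, and a lysate of untreated parental NIH3T3 cells was run alongside.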

IC50 [4] | Structure (SMILES) | IC50 (NIH3T3 [1]) | IC50 (NIH3T3 [2]) | IC50 (NIH3T3 [3]) | Activity (NIH3T3 [5])
0.11 µM | COc1cc2[nH]c3c(=O)[nH]cc(-c4ccc(O)cc4)c3c2cc1OC | 13.9 µM | 13.5 µM | 4.7 µM | –
– | COc1ccc(C2=CCNC(=O)c3c2c2cc(OC)c(OC)cc2n3C)cc1 | – | – | 9.9 µM | –
– | COc1cc2[nH]c3c(=O)[nH]c(-c4ccccc4)cc3c2cc1OC | – | – | 13.3 µM | –
– | COc1cc2c3cc(-c4ccccc4)[nH]c(=O)c3n(C)c2cc1OC | – | – | 34.4 µM | –
– | COc1cc2c3c(n(C)c2cc1OC)C(=O)NCC=C3 | – | – | 7.8 µM | –
> 0.6 µM | COc1cc2c3c(C)c[nH]c(=O)c3n(C)c2cc1OC | 10.6 µM | – | 5.6 µM | –
– | COc1cc2c3c(n(C)c2cc1OC)C(=O)N(C)CC=C3c1ccc(O)cc1 | – | – | 18.4 µM | –
– | COc1ccc(CN2CC=C(c3ccc(O)cc3)c3c(n(C)c4cc(OC)c(OC)cc34)C2=O)cc1 | – | – | 6.8 µM | –
> 0.6 µM | COc1cc2c3ccn(Cc4ccccc4)c(=O)c3n(C)c2cc1OC | – | – | 15.9 µM | –
– | COc1ccc2c(c1)c1c(-c3ccc(O)cc3)c[nH]c(=O)c1n2C | 25 µM | > 30 µM | 12.2 µM | –
– | COc1cc2[nH]c3c(c2cc1OC)C(c1ccc(O)cc1)=CCNC3=O | – | – | 19.8 µM | –
– | COc1cc2c3c(-c4ccc(O)cc4)c[nH]c(=O)c3n(C)c2cc1OC | 7.2 µM | 6.6 µM | 1.95 µM | Active
– | Cn1c2ccccc2c2c(-c3ccc(O)cc3)c[nH]c(=O)c21 | > 30 µM | > 30 µM | 17.3 µM | –
– | COc1cc2c3c(n(C)c2cc1OC)C(=O)NCC=C3c1ccc(O)cc1 | – | – | 14.4 µM | –
– | COc1cc2c3c(-c4ccc(O)cc4)c[nH]c(=O)c3n(Cc3ccccc3)c2cc1OC | 17.7 µM | – | 7.5 µM | –
– | COc1cc2c3c(n(C)c2cc1OC)C(=O)NCC=C3C | – | – | 16.7 µM | –
0.25 µM | COc1cc2c3c(-c4ccccc4)c[nH]c(=O)c3n(C)c2cc1OC | 17.8 µM | 13.8 µM | 3.3 µM | –
0.09 µM | COc1cc2c3c(-c4cccc(O)c4)c[nH]c(=O)c3n(C)c2cc1OC | 6.7 µM | 6.1 µM | 3.2 µM | –
